# Reference: ChEMBL document CHEMBL1149253, “Effects of indole fatty alcohols on the differentiation of neural stem cell derived neurospheres” (J Med Chem, 2004)
# Calls of active or inactive are those of the source. No cut-off for these calls is given here.
# Tests used:
# [1] = Differentiation activity of neural stem cell derived neurosphere into neurons at 10 nM after 3 days relative to control; assay type: functional, Homo sapiens
# In short: (§1)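 Dissociated neurospheres proliferated for 3 days, then 50–100 spheres were plated on polyornithine coverslips to differentiate, with EGF reduced to 2 ng/mL. Compound (ethanol stock, 0.1% ethanol final; ethanol-only control) was added at plating, or daily at 10 nM in proliferation, differentiation or both phases. Spheres were fixed in 4% PFA and immunostained for MAP2/TUJ1 (neurons) and GFAP (astrocytes). Confocal counts were expressed as % of TO-PRO-3-stained cells; >10 spheres per condition, 3–4 independent experiments.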
# [2] = Hydroxyl radical scavenging activity after 2 hrs by ABTS competition assay; assay type: functional
# In short: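 In the ABTS competition assay, hydroxyl radicals oxidize ABTS to ABTS•+, read by absorbance at 405 nm. IC50 is the concentration giving 50% decrease in ABTS•+ formed. Values are means of triplicate determinations.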
# [3] = Decrease in Notch4 mRNA expression in neural stem cell derived neurospheres during differentiation phase at 10 nM by semi-quantitative RT-PCR; assay type: functional; parameters: scale not given: the % may be the effect or the level left; conditions: Homo sapiens
# In short: (§2)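 Neurospheres were treated with or without compound at 10 nM during the differentiation phase. Total RNA was then isolated. cDNA was made from 3 μg RNA with M-MLV reverse transcriptase and random hexamers at 37 °C for 1 h. One-tenth of the cDNA was amplified by Taq PCR with gene-specific Notch primers, using GAPDH as internal control (94/55/72 °C, 30 s each). Products were resolved on a 1% agarose gel with ethidium bromide.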
# [4] = Effect on neural stem cell derived neurospheres during proliferation and differentiation phase assessed as increase in number of MAP2 positive cells at 10 nM; assay type: functional, Homo sapiens; in short: as §1
# Homo sapiens [5] = organism: Homo sapiens; assay: Mitotic effect on neuronal precursors in neural stem cell derived neurospheres assessed by BrdU incorporation; assay type: functional
# [6] = Decrease in Notch3 mRNA expression in neural stem cell derived neurospheres during differentiation phase at 10 nM by semi-quantitative RT-PCR; assay type: functional; parameters: scale not given: the % may be the effect or the level left; conditions: Homo sapiens; in short: as §2
# Homo sapiens [7] = organism: Homo sapiens; assay: Effect on neural stem cell derived neurospheres assessed as differentiation into astrocytes at 10 nM after 3 days; assay type: functional; in short: as §1
# [8] = Effect on neural stem cell derived neurospheres during differentiation phase assessed as increase in number of MAP2 positive cells at 10 nM after 3 days; assay type: functional, Homo sapiens; in short: as §1
# [9] = Effect on neural stem cell derived neurospheres during proliferation phase assessed as increase in number of MAP2 positive cells at 10 nM after 3 days; assay type: functional, Homo sapiens; in short: as §1
# [10] = Decrease in Notch2 mRNA expression in neural stem cell derived neurospheres during differentiation phase at 10 nM by semi-quantitative RT-PCR; assay type: functional; parameters: scale not given: the % may be the effect or the level left; conditions: Homo sapiens; in short: as §2
# [11] = Decrease in Notch1 mRNA expression in neural stem cell derived neurospheres during differentiation phase at 10 nM by semi-quantitative RT-PCR; assay type: functional; parameters: scale not given: the % may be the effect or the level left; conditions: Homo sapiens; in short: as §2
SMILES,Activity [1] [%],IC50 [2] [µM],further results
COc1cccc2[nH]cc(CCCCCCCCCCCCCCO)c12,118,–,–
COc1ccc2[nH]cc(CCCCCCCCCCCCO)c2c1,108,–,–
COc1cccc2[nH]cc(CCCCCCCCCCCCCCCCCCO)c12,110,–,–
COc1cc2[nH]cc(CCCCCCCCCCCCCCCCCCO)c2cc1OC,116,–,–
COc1cccc2[nH]cc(CCCCCCCCCCCCCCCCO)c12,133,23,–
COc1cccc2[nH]cc(CCCCCCCCCCCCO)c12,98,–,–
OCCCCCCCCCCCCCCCCCCc1c[nH]c2ccccc12,113,–,–
COc1ccc2c(CCCCCCCCCCCCCCCCCCO)c[nH]c2c1,156,–,–
OCCCCCCCCCCCCCCCCc1c[nH]c2ccccc12,144,–,–
COc1ccc2c(CCCCCCCCCCCCCCO)c[nH]c2c1,82,–,–
COc1ccc2[nH]cc(CCCCCCCCCCCCCCCCCCO)c2c1OC,106,–,–
COc1ccc2[nH]cc(CCCCCCCCCCCCCCCCCCO)c2c1,169,–,Activity [3]: 19%; Activity [4]: <=90%; Activity (Homo sapiens [5]): inactive; Activity [6]: > 70%; Activity (Homo sapiens [7]): inactive; Activity [8]: <=90%; Activity [9]: <=90%; Activity [10]: > 70%; Activity [11]: > 70%
COc1cccc2c(CCCCCCCCCCCCCCCCO)c[nH]c12,–,26,–
COc1ccc2[nH]cc(CCCCCCCCCCCCCCCCO)c2c1,168,34,–
OCCCCCCCCCCCCCCc1c[nH]c2ccccc12,118,–,–
COc1ccc2[nH]cc(CCNC(C)=O)c2c1 [MELATONIN],119,211,–
OCCCCCCCCCCc1c[nH]c2ccccc12,115,–,–
CCCCCCCCCCCCCCCc1c[nH]c2ccc(OC)cc12,–,207,–
COc1ccc2c(CCCCCCCCCCCCCCCCO)c[nH]c2c1,135,34,–
COc1ccc2[nH]cc(CCCCCCCCCCCCCCCCO)c2c1OC,118,17,–
COc1ccc2[nH]cc(CCCCCCCCCCCCCCO)c2c1,143,–,–
CC1=C(CCCCCCCCCCCCCCCO)C(C)(C)CCC1=O,–,–,Activity [2]: inactive
COc1cccc2[nH]cc(CCCCCCCCCCO)c12,95,–,–
Cc1c(C)c2c(c(C)c1O)CCC(C)(C(=O)O)O2 (centres undefined) [TROLOX],–,600,–
COc1ccc2[nH]cc(CCCCCCCCCCO)c2c1,109,–,–
COc1ccc2c(CCCCCCCCCCO)c[nH]c2c1,110,–,–
COc1cc2[nH]cc(CCCCCCCCCCCCCCCCO)c2cc1OC,113,34,–
OCCCCCCCCCCCCc1c[nH]c2ccccc12,124,–,–
COc1ccc2c(CCCCCCCCCCCCO)c[nH]c2c1,67,–,–
